Assay results: ChEMBL document CHEMBL1149899 (J Med Chem, 2008)
In brackets after ≈: the same amount, converted by molar mass.

Legend:
[1] = Antitumor activity against human RXF 944L cells; type: functional, cell-based
Procedure, shortened: (§1)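 Panel of 38 human solid-tumour cell lines, each tested in a monolayer proliferation assay. Growth inhibition was expressed as IC50 and IC70 values. Testing was run at Oncotest.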

[2] = system: UO-31; assay: Antitumor activity against human RXF UO31 cells; type: functional, cell-based; procedure, shortened: as §1
[3] = Inhibition of ATPase activity of yeast Hsp90; set-up: species or system Saccharomyces cerevisiae
[4] = Antitumor activity against human LXF 526L cells; type: functional, cell-based; procedure, shortened: as §1
[5] = system: DU-145; assay: Antitumor activity against human DU145 tumor xenografted mouse at 10 mg/kg, ip measured on day 31; type: functional; settings: route intraperitoneal
[6] = Antitumor activity against human PAXF 165L cells; type: functional, cell-based; procedure, shortened: as §1
[7] = system: OVCAR-3; assay: Antitumor activity against human OVCAR-3 cells; type: functional, cell-based; procedure, shortened: as §1
[8] = Antitumor activity against human LXF H640 cells; type: functional, cell-based; procedure, shortened: as §1
[9] = Antitumor activity against human CXF HT29 cells; type: functional, cell-based; settings: HT-29; procedure, shortened: as §1
[10] = Antitumor activity against human […] 1138L cells; type: functional, cell-based; procedure, shortened: as §1
[11] = Antitumor activity against human GXF 251L cells; type: functional, cell-based; procedure, shortened: as §1
[12] = system: MCF7; assay: Antitumor activity against human MAXF MCF7 cells; type: functional, cell-based; procedure, shortened: as §1
[13] = system: DU-145; assay: Antitumor activity against human PRXF DU145 cells; type: functional, cell-based; procedure, shortened: as §1
[14] = system: SF-268; assay: Antitumor activity against human CNXF SF268 cells; type: functional, cell-based; procedure, shortened: as §1
[15] = Antitumor activity against human PRXF LNCAP cells; type: functional, cell-based; procedure, shortened: as §1
[16] = system: DU-145; assay: Degradation of cRaf1 in human DU145 cell lysate by Western blot; type: functional, cell-based
Procedure, shortened: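 DU145 prostate cancer cells were exposed to 1 or 10 µM, with time points including 48 and 96 h. Cell lysates were probed by Western blot for ErbB2, cRaf1, Hsp90 and Hsp70.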

[17] = Antitumor activity against human MEXF 462NL cells; type: functional, cell-based; procedure, shortened: as §1
[18] = system: Mus musculus; assay: Toxicity in human DU145 cells xenografted mouse assessed as loss of body weight at 10 mg/kg, ip on day 3; type: organism-based, DU-145; set-up: dose 10 mg/kg, route intraperitoneal; settings: in vivo
[19] = Antitumor activity against human MEXF 520L cells; type: functional, cell-based; procedure, shortened: as §1
[20] = Antitumor activity against human BXF 1218L cells; type: functional, cell-based; procedure, shortened: as §1
[21] = system: CWR22R; assay: Antitumor activity against human PRXF 22RV1 cells; type: functional, cell-based; procedure, shortened: as §1
[22] = Antitumor activity against human LXF 629L cells; type: functional, cell-based; procedure, shortened: as §1
[23] = Antitumor activity against human RXF 393NL cells; type: functional, cell-based; procedure, shortened: as §1

Compound: CO[C@H]1[C@@H](OC)C[C@H](C)[C@@H](OC)C2=CC(=O)C=C(NC(=O)/C(C)=C/C=C\[C@H](C)[C@@H](OC(N)=O)/C(C)=C/[C@@H]1C)C2=O [MACBECIN]
- IC90 [1]: 10 µg/mL (≈ 17.9 µM)
- IC50 [2]: 2.4 µg/mL (≈ 4.3 µM)
- IC70 [2]: 4.99 µg/mL (≈ 8.94 µM)
- IC90 [2]: 100 µg/mL (≈ 179 µM)
- IC50 [3]: 2000 nM
- IC50 [4]: 6.45 µg/mL (≈ 11.5 µM)
- IC70 [4]: 41.2 µg/mL (≈ 73.8 µM)
- IC90 [4]: 242 µg/mL (≈ 434 µM)
- T/C [5]: 32.2%
- IC50 [6]: 4.16 µg/mL (≈ 7.44 µM)
- IC70 [6]: 19.3 µg/mL (≈ 34.6 µM)
- IC90 [6]: > 100 µg/mL
- IC50 [7]: 1.24 µg/mL (≈ 2.22 µM)
- IC70 [7]: 3.62 µg/mL (≈ 6.47 µM)
- IC90 [7]: 10.6 µg/mL (≈ 18.9 µM)
- IC50 [8]: 2.11 µg/mL (≈ 3.78 µM)
- IC70 [8]: 7.33 µg/mL (≈ 13.1 µM)
- IC90 [8]: 61.6 µg/mL (≈ 110 µM)
- IC50 [9]: < 0.01 µg/mL
- IC70 [9]: 0.292 µg/mL (≈ 0.523 µM)
- IC90 [9]: 7.2 µg/mL (≈ 12.9 µM)
- IC50 [10]: 3.35 µg/mL (≈ 5.99 µM)
- IC70 [10]: 11.1 µg/mL (≈ 19.9 µM)
- IC90 [10]: 90.1 µg/mL (≈ 161 µM)
- IC50 [11]: 3.73 µg/mL (≈ 6.67 µM)
- IC70 [11]: 25.1 µg/mL (≈ 45 µM)
- IC90 [11]: 93.6 µg/mL (≈ 168 µM)
- IC50 [12]: 0.158 µg/mL (≈ 0.283 µM)
- IC70 [12]: 3.32 µg/mL (≈ 5.95 µM)
- IC90 [12]: 79.4 µg/mL (≈ 142 µM)
- IC50 [13]: < 0.01 µg/mL
- IC70 [13]: < 0.01 µg/mL
- IC90 [13]: 2.37 µg/mL (≈ 4.24 µM)
- IC50 [14]: 0.527 µg/mL (≈ 0.943 µM)
- IC70 [14]: 1.97 µg/mL (≈ 3.52 µM)
- IC90 [14]: 7.63 µg/mL (≈ 13.7 µM)
- IC50 [15]: 0.008 µg/mL (≈ 0.0143 µM)
- IC70 [15]: 14.2 µg/mL (≈ 25.5 µM)
- IC90 [15]: > 100 µg/mL
- Activity [16]: Dose-dependent effect
- IC50 [17]: 0.456 µg/mL (≈ 0.816 µM)
- IC70 [17]: 1.97 µg/mL (≈ 3.52 µM)
- IC90 [17]: 41.2 µg/mL (≈ 73.8 µM)
- Activity [18]: 5.3%
- IC50 [19]: 9.34 µg/mL (≈ 16.7 µM)
- IC70 [19]: 26.4 µg/mL (≈ 47.3 µM)
- IC90 [19]: 73.6 µg/mL (≈ 132 µM)
- IC50 [20]: < 0.01 µg/mL
- IC70 [20]: < 0.01 µg/mL
- IC90 [20]: 37.3 µg/mL (≈ 66.7 µM)
- IC50 [21]: 0.189 µg/mL (≈ 0.338 µM)
- IC70 [21]: 1.86 µg/mL (≈ 3.33 µM)
- IC90 [21]: 31.6 µg/mL (≈ 56.6 µM)
- IC50 [22]: 0.005 µg/mL (≈ 0.00895 µM)
- IC70 [22]: 30.6 µg/mL (≈ 54.8 µM)
- IC90 [22]: 114 µg/mL (≈ 204 µM)
- IC50 [23]: 0.297 µg/mL (≈ 0.532 µM)
- IC70 [23]: 5.18 µg/mL (≈ 9.27 µM)
- IC90 [23]: 57.8 µg/mL (≈ 103 µM)
